Screens from PubChem.
CDK5 p35 inh: blocks human CDK5/p35 kinase activity; Q00535+Q15078; Recombinant CDK5/p35, ADP-Glo luminescence, 60 min; inhibition, % at 10 µM; actives 0.01% (n = 330,000);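 active = highest replicate inhibition of at least 50% and at least 75% of replicates reaching 50%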
Target sequence (Q00535 whole entry, looked up): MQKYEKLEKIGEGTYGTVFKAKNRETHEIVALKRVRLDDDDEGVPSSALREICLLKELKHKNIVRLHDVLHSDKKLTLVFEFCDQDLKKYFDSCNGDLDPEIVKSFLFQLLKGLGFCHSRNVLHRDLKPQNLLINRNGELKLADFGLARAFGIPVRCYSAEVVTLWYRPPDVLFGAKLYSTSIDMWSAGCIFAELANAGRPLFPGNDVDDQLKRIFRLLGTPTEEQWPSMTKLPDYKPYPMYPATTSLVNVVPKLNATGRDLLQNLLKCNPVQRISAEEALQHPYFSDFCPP
Target sequence (Q15078 whole entry, looked up): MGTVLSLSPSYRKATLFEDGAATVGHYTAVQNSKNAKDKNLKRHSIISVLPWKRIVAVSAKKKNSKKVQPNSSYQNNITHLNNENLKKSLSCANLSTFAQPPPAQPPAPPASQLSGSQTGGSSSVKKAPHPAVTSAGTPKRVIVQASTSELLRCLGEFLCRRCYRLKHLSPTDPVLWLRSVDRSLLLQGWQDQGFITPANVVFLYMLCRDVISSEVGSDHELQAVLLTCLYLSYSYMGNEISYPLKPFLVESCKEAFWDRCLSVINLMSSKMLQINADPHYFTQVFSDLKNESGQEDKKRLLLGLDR
Dyrk1A ADPGlo: Dyrk1A (rat) kinase inhibition; Q63470; inhibition, % at 12.5 µM; ADP-Glo luminescence, NFATc1 peptide; actives 0.43% (n = 310,000); AID 504441; in the data active = inhibition above about 50%
PvdQ inh: blocks Pseudomonas aeruginosa PvdQ acylase activity; purified PvdQ acylase, fluorescence plate reader; AID 488965; inhibition, % at 10 µM; actives 0.063% (n = 340,000); in the data active = inhibition above about 30%, passing the limit was not always enough
Tb MetRS inh: blocks T. brucei methionyl-tRNA synthetase activity; purified T. brucei MetRS, ATP depletion, Kinase-Glo luminescence; AID 624268; inhibition, % at 11.9 µM; actives 0.4% (n = 360,000);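 active = inhibition above a per-plate cutoff of the control wells' mean inhibition plus 3 SD, cut at about 5.5% in these data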
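assay system = parasite MetRS enzyme | timing = 15 min preincubation, 2 h reaction, all 25 °C | evaluation = percent inhibition relative to median high and low control wells | medium = HEPES buffer containing pyrophosphatase, BSA, spermine, DTT | compound = single dose, 11.9 µM final nominal, 0.9% final DMSO | detection = Kinase-Glo luminescence, ATP depletion format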
CAL PDZ FP-1: inhibitors of human CAL PDZ peptide binding. purified CAL PDZ, TMR-peptide fluorescence polarization, 1 h. inhibition, % at 20 µM. actives 0.02% (n = 330,000). AID 504414;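 active = highest replicate inhibition of at least 40%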
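System: purified tagged CAL PDZ domain construct (CerCALP). Schedule: 1 h incubation at room temperature before polarization reading. Medium: 25 mM sodium phosphate pH 7.4, 150 mM NaCl, TCEP, IgG, Thesit. Read-out: percent inhibition from loss of millipolarization. Measured by: FP readout, S and P plane fluorescence. Probe or stimulus: fluorescent TMR peptide probe.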
CAL PDZ FP-2: inhibitors of human CAL PDZ peptide binding | Q9HD26 | purified CAL PDZ, TMR-peptide fluorescence polarization, 1 h | inhibition, % at 24.9 µM | actives 0.92% (n = 300,000);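 active = mean inhibition of at least 30% with at least half of replicates also reaching 30%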
Dyrk1A artifact: ADP-Glo luciferase interference, Dyrk1A counter-screen. shares compounds with Dyrk1A ADPGlo. ADP-Glo luciferase artifact assay, no Dyrk1A, luminescence. AC50, µM (highest dose often 12 µM). 1,300 tested, under 10 active;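 active = fitted half-maximal dose AC50 no more than ten times the top valid tested dose, with luminescence dropping as dose rises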
Hits are given with their value; - = inactive; . = not tested or not shown. A selection: hits, their analogues and other compounds. The true share with any hit is near 1.4%.

SMILES	CDK5 p35 inh	Dyrk1A ADPGlo	PvdQ inh	Tb MetRS inh	CAL PDZ FP-1	CAL PDZ FP-2	Dyrk1A artifact
Cn1nnnc1Sc1ncnc2scc(-c3ccc(Cl)cc3)c12	-	-	-	-	-	-	.
CCCCOCCCNC(=O)C[C@@H]1C[C@@]2(C(=O)OCC)CCCC=C2N(Cc2ccco2)C1=O	.	.	.	-	.	.	.
COc1ccc(/C=C2\SC(=S)N(C(C)C(=O)NC3C=CS(=O)(=O)C3)C2=O)cc1 (stereo unspecified)	-	77	-	-	-	-	-
Cn1c(=O)c2c(nc(NCc3ccco3)n2CC(O)COc2ccccc2)n(C)c1=O (stereo unspecified)	-	56	-	-	-	-	-
O=C(CNc1ccc(C(F)(F)F)cc1)Nc1cccc(S(=O)(=O)N2CCCCC2)c1	.	.	.	-	.	.	.
COC(=O)[C@H](CC(C)C)NC(=O)CC[C@H]1O[C@@H](n2cc(C)c(=O)[nH]c2=O)C[C@@H]1O	.	.	.	-	.	.	.
N#CCC(N)=C(C#N)C#N	-	69	-	-	-	-	-
COc1ccc(-c2cc3nc(C)cc(N4CCN(C(=O)c5cccnc5)CC4)n3n2)cc1	.	.	.	-	.	.	.
Cc1ccc(C(=O)N2CCN(c3ccccc3)CC2)cc1NC(=O)c1ccco1	-	-	-	-	-	-	.
COc1ccc2c(c1)C(=O)N1[C@H]3c4cc(C)ccc4OC[C@@H]3[C@H](c3ccccc3)[C@]1(C)C(=O)N2	-	55	-	-	-	-	-
COc1cccc(/C=N/n2c(COc3ccccc3)n[nH]c2=S)c1OC	-	-	-	-	-	-	.
COc1ccc(C(=O)Nc2nc3ccccc3[nH]2)cc1S(=O)(=O)N1CCOCC1	-	55	-	-	-	.	-
CCOc1cc(-c2nc3ccccc3s2)ccc1O	-	58	-	-	-	-	-
Cc1ccc(-c2nn[nH]n2)cc1	-	-	-	-	-	-	.
CCOC(=O)CSc1nc2cc(C(=O)NCC3CCCO3)ccc2c(=O)n1Cc1ccco1 (stereo unspecified)	-	-	-	-	-	-	.
COC(=O)C1=CN(c2ccc(OC)cc2OC)C(N)=C(C#N)C1c1cccc([N+](=O)[O-])c1 (stereo unspecified)	.	.	.	-	.	.	.
CC(=O)Nc1cccc(-c2cnc(N)c(C(=O)c3cccnc3)n2)c1	-	88	-	-	-	-	-
O=C(NC(NC(=O)c1ccccc1)c1cccc([N+](=O)[O-])c1)c1ccccc1	-	-	-	-	-	-	.
Cc1cccnc1C(NC(=O)C1CCN(CCCc2ccccc2)CC1)c1ccc(F)cc1 (stereo unspecified)	.	.	.	-	.	.	.
Nc1[nH]n2c(=O)cc(-c3ccccc3)nc2c1N=Nc1ccccc1	-	-	-	-	-	-	.
Cc1noc(C)c1C(=O)N(C)C[C@@H]1OCc2ccccc2-c2c(n(C)c3ccccc23)C(=O)N([C@H](C)CO)C[C@H]1C	.	.	.	-	.	.	.
CCc1ccc(C(=O)Nc2cccc(-c3nn[nH]n3)c2)s1	-	83	-	-	-	-	-
CC(C)NC(=O)c1cc(C2CCCCN2C(=O)c2cc(C(C)(C)C)nn2C)on1 (stereo unspecified)	.	.	.	-	.	.	.
O=C(O)CSCC(=O)N1CCCN(c2ccc(C(F)(F)F)cn2)CC1	-	-	-	-	-	-	.
Cc1ccc(S(=O)(=O)N(C)c2ccc(OC(C)C(=O)N3CCCC3)cc2)cc1C (stereo unspecified)	-	-	-	-	-	-	.
SMILES	CDK5 p35 inh	Dyrk1A ADPGlo	PvdQ inh	Tb MetRS inh	CAL PDZ FP-1	CAL PDZ FP-2	Dyrk1A artifact
COc1cc(NC(=O)c2ccc(-c3ccc(F)c(F)c3)c3ccoc23)cc(OC)c1OC	.	.	.	-	.	.	.
COc1cccc(CN(C)C(=O)c2ccc(S(=O)(=O)Nc3cccc(C)c3C)cc2)c1OC	.	.	.	-	.	.	.
C#CCNC(=O)C[C@@H]1C[C@@]2(C(=O)OCC)CCCC=C2N(CCCCCCCC)C1=O	.	.	.	-	.	.	.
COCCNc1nc(-c2ccccc2F)c2sc(-c3ccccc3)cc2n1	.	.	.	-	.	.	.
O=C1c2c(O)ccc(O)c2C(=O)c2c(NCCNCCO)ccc(NCCNCCO)c21	-	52	-	-	-	-	-
O=c1cc(-c2ccccc2)oc2cc(O)c(O)c(O)c12	-	57	-	-	-	-	-
O=C(N=C1c2ccccc2CN1c1ccccc1)c1cccc([N+](=O)[O-])c1	-	-	-	-	-	-	.
COc1ccc(-n2c(C)nc3cc(C(=O)NCc4ccco4)ccc32)cc1	-	51	-	-	-	-	-
C[C@H]1CN([C@@H](C)CO)C(=O)c2cc(Br)cnc2O[C@H]1CN(C)Cc1ccc(Oc2ccccc2)cc1	.	.	.	-	.	.	.
O=C1C(=O)c2ccccc2C(O)=C1CC=C(Cl)Cl	-	66	-	-	-	-	-
COc1cc(-c2nc3ccccc3s2)ccc1O	-	77	-	-	-	-	-
O=C(Nc1nc2c(s1)CCCC2)c1ccc(N2C(=O)CCC2=O)cc1	-	67	-	-	-	-	-
CN(C)CCNc1ccc(CO)c2sc3ccc(O)cc3c(=O)c12	-	77	-	-	-	-	-
COc1ccc(CNC(=O)CC[C@H]2O[C@@H](n3cnc4c(NC(=O)c5ccccc5)ncnc43)[C@H](O)[C@@H]2O)cc1	.	.	.	-	.	.	.
COc1cccc(/C=C2\SC(=S)N(C(C)C(=O)NC3C=CS(=O)(=O)C3)C2=O)c1 (stereo unspecified)	-	-	-	-	-	-	.
Nc1[nH]n2c(=O)cc(-c3ccccc3)nc2c1N=Nc1ccc(S(N)(=O)=O)cc1	-	64	-	-	.	-	-
COc1ccc(N=Nc2c(C)n[nH]c2C)cc1	-	52	-	-	-	-	-
CSc1nc(SCC(=O)NCc2ccco2)c2c3c(sc2n1)CN(C)CC3	-	63	-	-	.	-	-
CC(C)c1ccc(NC(=O)C2(C)Cc3c(-c4ccc(N(C)C)cc4)ccnc3O2)cc1 (stereo unspecified)	.	.	.	-	.	.	.
Cc1nc(NC(=O)c2ccccc2)sc1-c1csc(NCc2ccco2)n1	-	67	-	-	-	-	-
OC[C@@H]1CN(Cc2cccnc2)C[C@H](n2cnc3c(N4CCN(c5ccccc5)CC4)ncnc32)O1	.	.	.	-	.	.	.
CCSc1nc2c(c(=O)[nH]1)C(c1ccc(C)cc1)C1=C(CCCC1=O)N2 (stereo unspecified)	-	-	-	-	-	-	.
COc1cccc(C(=O)NCCS(=O)(=O)N2CCc3ccccc3C2)c1	-	-	-	-	-	-	.
CCC(=O)N1CCC1(C)C(=O)Nc1ccc(Cl)c(Cl)c1 (stereo unspecified)	.	.	.	-	.	.	.
O=c1cc(-c2ccc(O)cc2)oc2c(O)c(O)c(O)c(O)c12	-	54	-	-	-	-	-
NS(=O)(=O)c1ccc(N=Nc2c(O)c(C(=O)O)cc3ccccc23)cc1	-	54	-	-	-	-	-
CCN(CC)CC(C)(C)C(=O)/C=C/c1ccc(/C=C/C(=O)C(C)(C)CN(CC)CC)cc1	-	.	-	-	-	-	.
